Results: article PMC3825418 (Investigational New Drugs, 2013)

What was measured:
[1] = target: DNA-PK (Homo sapiens, UniProt P78527); test: DNA-PK inhibition assay; assay type: biochemical; conditions: IC50 greater than 100 μM taken as not active; data not shown
[2] = system: PI3K isoforms; test: PI3K inhibition assay; assay type: biochemical; conditions: any of the PI3K isoforms; IC50 greater than 100 μM taken as not active; data not shown
[3] = system: HeLa cells; test: Sulphorhodamine blue; assay type: cell-based, human; conditions: 25 μM Etoposide and/or 200nM LTUSI54, 4 h, 2 days recovery; vs control
In short: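 Sulphorhodamine B assay on HeLa cells seeded at 2x10^3 cells/well and left to adhere overnight. Treated 4 h with 25 μM Etoposide, 200nM test compound or both, then PBS-washed. Recovery 48 h in medium containing 200nM test compound, or DMSO only for control and Etoposide-alone wells. Absorbance read at 538 nm. Mean ± SEM of four replicates; two-tailed t-test vs control.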

[4] = system: HeLa cells; test: CellTox green cytotoxicity assay; assay type: cell-based, human; conditions: 24 h
[5] = system: γ-H2AX; test: Flow cytometry for γ-H2AX expression; assay type: cell-based, human; conditions: for cells stained positive for γ-H2AX: 25 μM Etoposide, 200nM LTUSI54
[6] = system: HeLa cells; test: Cell cycle analysis by flow cytometry; assay type: cell-based, human; conditions: 4 h treatment; for cells in G2/M phase / cells in S phase: vs control
In short: (§1)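 HeLa cells (DMEM, 10 % FBS) treated 4 h with 25 μM Etoposide, 200nM test compound or both, with or without 2 days recovery in medium containing test compound. Harvested, fixed in 70 % ethanol at −20 °C overnight, then stained with 25 μg/ml propidium iodide plus 100 μg/ml RNase for 30 min at 37 °C in the dark. Doublets and debris gated out. Mean ± SEM, three independent experiments.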

[7] = system: p38α; test: Human phospho-kinase array, p38α; assay type: cell-based; conditions: HeLa cells, 4 h; 25 μM Etoposide, 200nM LTUSI54; vs control
In short: (§2)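 HeLa cells in small flasks treated 4 h with medium, 25 μM Etoposide, 200nM test compound or combination, then lysed. Human phospho-kinase antibody membranes incubated overnight at 4 °C with lysate at 150 μg/ml protein. Detection antibody cocktail 2 h at room temperature, streptavidin-HRP 30 min, then chemiluminescence at increasing exposures. Fold change vs control; two runs with duplicate spots.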

[8] = system: p53; test: Human phospho-kinase array, p53; assay type: cell-based; conditions: HeLa cells, 4 h; 25 μM Etoposide, 200nM LTUSI54; vs control
In short: as §2

[9] = system: HeLa cells; test: Sub G1 analysis; assay type: cell-based, human; conditions: 25 μM Etoposide and/or 200nM LTUSI54, 4 h, 2 days recovery
In short: as §1

[10] = 4 h treatment followed by 2 days recovery

Row | inhibitory effect on DNA-PK (IC50) [1] | inhibitory effect on PI3K isoforms (IC50) [2] | Compound | change in HeLa cell number (SRB) [3] | cytotoxic effect (CellTox green) ([4]; 200nM) | CellTox fluorescence ([4]; 100 μM, control 191 RFUs, p <0.0001) | cells stained positive for γ-H2AX [5, 10] | cells stained positive for γ-H2AX ([5]; after 4 h treatment) | cells in G2/M phase ([6]; 2 days recovery) | cells in G2/M phase [6] | cells in S phase [6] | fold increase in activity (phosphorylation) of p38α [7] | fold increase in activation of p53 [8] | apoptotic cells (sub G1 phase) [9] | fold decrease in γ-H2AX positive cells ([5]; 2 days recovery vs 4 h treatment) | cells in S phase ([6]; 2 days recovery) | cells in G1 phase ([6]; 2 days recovery, vs control and LTUSI54 alone (p < 0.0001))
1 | no inhibitory effect | no inhibitory effect | 2-((3-methoxybut-3en-2-yl)amino)-8methyl-4H-benzo[1,3]oxazin-4one [LTUSI54] | significant reduction in cell numbers | no cytotoxic effect | 299.3 RFUs | 2.7% | 7.3% | reduction of cells in G2/M phase | significant reduction of cells in G2/M phase | significant increase in cells in S phase | 3.645 fold | 1.5 fold | – | – | – | –
2 | – | – | COc1cc([C@@H]2c3cc4c(cc3[C@@H](O[C@@H]3O[C@@H]5CO[C@@H](C)O[C@H]5[C@H](O)[C@H]3O)[C@H]3COC(=O)[C@H]23)OCO4)cc(OC)c1O [Etoposide, reference compound] | significant reduction in cell number | – | – | 15% | about 80% | – | – | increase in cells in S phase | 2.64 fold | 3.5 fold | significant increase in apoptotic cells | more than 5 fold | significant increase | significant reduction in G1 cells
